Here are results for twelve molecules from ChEMBL document CHEMBL3120163, “Octulosonic acid derivatives from Roman chamomile (Chamaemelum nobile) with activities against inflammation and metabolic disorder” (J Nat Prod, 2014).

A short description of data set [1]: Inhibition of PMA-induced NFkappaB transcriptional activity in human SW1353 cells treated for 30 mins followed by PMA challenge measured after 6 to 8 hrs by luciferase reporter gene assay. Format: cell-based. The gist of the method: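 After 24 h they were pretreated with compound for 30 min, then stimulated with PMA 70 ng/mL for 6−8 h. Percent decrease in luciferase is relative to vehicle. Positive control: parthenolide.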
A general note: In a reporter assay the amount or activity of a reporter protein is the signal.

For data set [2], the target named is T1, Nitric oxide synthase, inducible (Mus musculus, UniProt P29477).
T1 sequence (P29477 whole entry): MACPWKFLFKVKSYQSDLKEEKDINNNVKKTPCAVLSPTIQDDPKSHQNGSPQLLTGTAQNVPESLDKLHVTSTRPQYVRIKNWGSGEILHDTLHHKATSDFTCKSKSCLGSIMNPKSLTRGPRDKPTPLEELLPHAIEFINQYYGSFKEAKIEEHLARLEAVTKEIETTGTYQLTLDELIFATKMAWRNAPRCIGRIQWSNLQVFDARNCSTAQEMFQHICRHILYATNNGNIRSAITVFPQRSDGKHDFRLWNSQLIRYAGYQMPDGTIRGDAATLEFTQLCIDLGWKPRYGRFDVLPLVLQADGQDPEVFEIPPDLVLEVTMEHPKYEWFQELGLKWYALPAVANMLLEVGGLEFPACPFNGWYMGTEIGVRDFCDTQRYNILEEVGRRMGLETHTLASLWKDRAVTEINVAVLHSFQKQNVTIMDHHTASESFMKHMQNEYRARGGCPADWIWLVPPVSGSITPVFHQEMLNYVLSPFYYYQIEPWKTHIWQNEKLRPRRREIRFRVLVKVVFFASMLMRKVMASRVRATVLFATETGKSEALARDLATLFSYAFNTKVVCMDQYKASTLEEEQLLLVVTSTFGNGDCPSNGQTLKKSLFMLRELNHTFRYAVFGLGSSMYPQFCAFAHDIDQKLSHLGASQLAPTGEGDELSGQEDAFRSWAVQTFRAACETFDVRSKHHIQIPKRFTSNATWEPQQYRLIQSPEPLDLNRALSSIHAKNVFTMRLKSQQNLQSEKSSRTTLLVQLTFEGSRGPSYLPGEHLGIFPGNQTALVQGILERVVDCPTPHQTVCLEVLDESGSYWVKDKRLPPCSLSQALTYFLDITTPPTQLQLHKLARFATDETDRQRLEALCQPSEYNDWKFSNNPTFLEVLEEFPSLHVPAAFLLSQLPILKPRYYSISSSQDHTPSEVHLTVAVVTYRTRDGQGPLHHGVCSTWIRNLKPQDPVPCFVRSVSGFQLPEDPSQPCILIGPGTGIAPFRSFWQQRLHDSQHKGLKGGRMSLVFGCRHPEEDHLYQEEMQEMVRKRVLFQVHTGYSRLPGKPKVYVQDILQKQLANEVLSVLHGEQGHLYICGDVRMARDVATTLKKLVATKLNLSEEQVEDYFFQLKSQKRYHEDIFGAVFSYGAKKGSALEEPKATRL
In words: Inhibition of iNOS in mouse RAW264.7 cells assessed as LPS-induced nitric oxide production treated for 30 mins followed by LPS challenge measured after 24 hrs by Griess reagent method. Format: cell-based. The gist of the method: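 RAW264.7 macrophages were grown in phenol red-free RPMI with 10% bovine calf serum. Cells were seeded at 100 000 per well and grown 24 h to at least 75% confluency. Compound was added 30 min before LPS 5 μg/mL, then incubated 24 h. Supernatant nitrite was measured by Griess reagent; percent inhibition is versus vehicle, with IC50 from dose-response curves. Positive control: parthenolide.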
A general note: The Griess reaction detects nitrite, a stable product of nitric oxide.

Data set [3] addresses T2, Peroxisome proliferator-activated receptor alpha (Homo sapiens) (UniProt Q07869).
T2 sequence (whole entry): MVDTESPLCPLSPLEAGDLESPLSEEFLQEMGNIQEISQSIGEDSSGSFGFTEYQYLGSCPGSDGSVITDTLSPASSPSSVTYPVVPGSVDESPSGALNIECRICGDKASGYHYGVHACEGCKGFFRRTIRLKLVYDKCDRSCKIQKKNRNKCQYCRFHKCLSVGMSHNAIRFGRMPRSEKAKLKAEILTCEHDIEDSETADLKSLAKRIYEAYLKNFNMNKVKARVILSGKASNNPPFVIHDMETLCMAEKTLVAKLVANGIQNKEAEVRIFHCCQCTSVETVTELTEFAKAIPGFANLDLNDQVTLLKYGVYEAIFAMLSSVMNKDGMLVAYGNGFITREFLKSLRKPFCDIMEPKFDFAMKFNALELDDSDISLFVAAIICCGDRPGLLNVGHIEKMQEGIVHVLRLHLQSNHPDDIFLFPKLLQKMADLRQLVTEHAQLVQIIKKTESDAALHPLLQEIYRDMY
Briefly: Activation of PPARalpha in human HepG2 cells at 25 uM after 24 hrs by luciferase reporter gene assay relative to vehicle-treated control. Format: cell-based. The gist of the method: (§1)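 HepG2 cells in DMEM with 10% FBS were electroporated at 160 V with a single 70 ms pulse. Plasmid pairs were pSG5-PPARα + PPRE X3-tk-luc, pCMV-rPPARγ + pPPREaP2-tk-luc, or pCMX-hLXRα + LXRE-tk-luc. Cells were seeded at 5 × 10^4 per well, grown 24 h, then dosed. After 24 h the cells were lysed and luciferase read. Fold induction is versus vehicle. Positive controls: ciprofibrate, rosiglitazone, 25-hydroxycholesterol.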

Data set [4] concerns the target T3, Peroxisome proliferator-activated receptor gamma (Homo sapiens) (UniProt P37231).
T3 sequence (whole entry): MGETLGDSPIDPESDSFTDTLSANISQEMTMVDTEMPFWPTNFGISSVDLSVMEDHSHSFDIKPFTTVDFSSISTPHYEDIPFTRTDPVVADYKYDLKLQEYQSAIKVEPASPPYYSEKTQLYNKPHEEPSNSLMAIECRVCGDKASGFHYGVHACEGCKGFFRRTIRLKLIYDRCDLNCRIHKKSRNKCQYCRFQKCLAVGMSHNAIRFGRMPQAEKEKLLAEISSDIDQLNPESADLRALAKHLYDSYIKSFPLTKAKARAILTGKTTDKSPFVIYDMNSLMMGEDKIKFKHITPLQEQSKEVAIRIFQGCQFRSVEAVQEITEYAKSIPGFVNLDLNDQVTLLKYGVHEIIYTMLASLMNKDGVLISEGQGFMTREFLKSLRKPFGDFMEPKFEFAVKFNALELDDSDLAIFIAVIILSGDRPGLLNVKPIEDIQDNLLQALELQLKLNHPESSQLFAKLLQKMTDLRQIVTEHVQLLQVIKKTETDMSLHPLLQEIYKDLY
Briefly: Activation of PPARgamma in human HepG2 cells at 25 uM after 24 hrs by luciferase reporter gene assay relative to vehicle-treated control. The data set is classed as cell-based. The gist of the method: as §1

Data set [5] has as its target T4, Oxysterols receptor LXR-alpha (Homo sapiens) (UniProt Q13133).
T4 sequence (whole entry): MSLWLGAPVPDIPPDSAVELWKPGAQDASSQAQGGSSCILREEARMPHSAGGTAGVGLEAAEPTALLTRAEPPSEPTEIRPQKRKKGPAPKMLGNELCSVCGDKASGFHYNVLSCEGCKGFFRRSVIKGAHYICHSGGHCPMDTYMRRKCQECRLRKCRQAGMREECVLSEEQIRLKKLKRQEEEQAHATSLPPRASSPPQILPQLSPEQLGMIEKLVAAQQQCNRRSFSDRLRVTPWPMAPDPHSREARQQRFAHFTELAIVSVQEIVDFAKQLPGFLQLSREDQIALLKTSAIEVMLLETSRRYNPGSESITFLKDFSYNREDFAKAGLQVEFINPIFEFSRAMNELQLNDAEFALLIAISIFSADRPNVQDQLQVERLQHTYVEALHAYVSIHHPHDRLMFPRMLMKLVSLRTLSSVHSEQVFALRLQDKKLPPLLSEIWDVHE
Briefly: Activation of LXRalpha in human HepG2 cells at 25 uM after 24 hrs by luciferase reporter gene assay relative to vehicle-treated control. The data set is classed as cell-based. The gist of the method: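 HepG2 cells in DMEM with 10% FBS, electroporated (160 V, single 70 ms pulse) with pCMX-hLXRα plus LXRE-tk-luc plasmids; plated at 5 × 10^4 cells/well and grown 24 h. Treated with test compounds for 24 h, then lysed for luciferase read-out. Fold induction calculated against vehicle control; 25-hydroxycholesterol as positive control.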

Data set [6] deals with T5, Growth/differentiation factor 15 (Homo sapiens) (UniProt Q99988).
T5 sequence (whole entry): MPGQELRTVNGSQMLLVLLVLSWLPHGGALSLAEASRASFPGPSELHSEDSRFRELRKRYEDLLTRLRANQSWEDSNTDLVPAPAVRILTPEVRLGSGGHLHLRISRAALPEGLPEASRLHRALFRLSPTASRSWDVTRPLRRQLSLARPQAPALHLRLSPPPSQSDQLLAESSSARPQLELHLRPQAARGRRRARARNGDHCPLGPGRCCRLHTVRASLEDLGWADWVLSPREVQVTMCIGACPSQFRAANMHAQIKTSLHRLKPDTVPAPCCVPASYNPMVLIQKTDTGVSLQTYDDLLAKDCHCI
In words: Activation of NAG-1 in human SW1353 cells at 20 uM after 24 hrs by luciferase reporter gene assay relative to vehicle-treated control. The data set is classed as cell-based. In outline: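 SW1353 chondrosarcoma cells in DMEM/F12 with 10% FBS were electroporated (160 V, one 70 ms pulse) with 25 μg […]. Cells were seeded at 1 × 10^5 per well, then dosed 24 h later for 24 h. Luciferase light output gave fold induction versus vehicle. Positive control: diclofenac.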

In data set [7] the test system is HepG2. In words: Cytotoxicity against human HepG2 cells up to 50 uM after 48 hrs by neutral red assay. Format: cell-based. The following applies: hepg2, 48 h.
Data set [8] deals with HepG2. In words: Antioxidant activity in human HepG2 cells assessed as inhibition of ABAP-induced intracellular peroxyl radical scavenging activity by measuring ROS production measured every 5 mins for 1 hr by fluorescence assay.
The subject of a further data set is RAW264.7. Briefly: Cytotoxicity against mouse RAW264.7 cells up to 50 uM after 48 hrs by neutral red assay. Format: cell-based. Conditions: raw264.7, 48 h; call rule not given here.
Where [9] appears, read: Homo sapiens, SW1353, read-out: IC50.

In general, IC50 refers to the midpoint of a concentration-inhibition curve. As to `C=C1C(=O)O[C@@H]2C3O[C@]3(C)CC/C=C(\C)CC[C@@H]12` (some centres not stated), the figures for the half-maximal inhibitory concentration (IC50) in data set [1] (setting [9]) and in [2] (read-out: IC50) were 1.63 µM and 1.05 µM, respectively.
`CC(C)(Oc1ccc(C2CC2(Cl)Cl)cc1)C(=O)O` (configuration not stated) displayed a fold change (FC) in data set [3] of 4.35.
The molecule `CC1(COc2ccc(CC3SC(=O)NC3=O)cc2)CCCCC1` (configuration not stated) returned a fold change (FC) in [4] of 3.65.
For `C[C@H](CCCC(C)(C)O)[C@H]1CC[C@H]2[C@@H]3CC=C4C[C@@H](O)CC[C@]4(C)[C@H]3CC[C@]12C`, in [5], the fold change (FC) amounted to 4.67.
`O=C(O)Cc1ccccc1Nc1c(Cl)cccc1Cl`: in data set [6], the fold change (FC) was 2.65.
As to `COC(=O)[C@]12C[C@@H](OC(=O)/C=C/c3ccc(O)c(O)c3)[C@@H](OC(=O)/C=C/c3ccc(O)c(O)c3)[C@@H](O1)[C@@H](COC(=O)/C=C/c1ccc(O)c(O)c1)O2` (relative stereo), the Activity entry with HepG2 [7] and with RAW264.7 was “Non-toxic” throughout. Besides, the IC50 is 42 µM in data set [1] (setting [9]), “Not Active” in data set [2] (raw264.7) and 26 µM in the data set on HepG2 [8].
Consider `COC(=O)[C@]12C[C@@H](OC(=O)/C=C/c3ccc(O)c(O)c3)[C@@H](O)[C@H](O1)[C@@H](COC(=O)/C=C/c1ccc(O)c(O)c1)O2` (relative stereo), for which the Activity entry in the data set on HepG2 [7] and in the data set on RAW264.7 was “Non-toxic” each time. For the same molecule, the concentration for half-maximal inhibition (IC50) result in data set [1] (sw1353) was “Not Active”; in [2] (raw264.7) it was “Not Active”; in the data set on HepG2 [8], 34.5 µM.
As to `COC(=O)[C@]12C[C@@H](O)[C@@H](O)[C@H](O1)[C@@H](COC(=O)/C=C/c1ccc(O)c(O)c1)O2` (relative stereo), the Activity entry in the data set on HepG2 [7] and in the data set on RAW264.7 was “Non-toxic” throughout. The IC50 result in data set [1] (sw1353) was “Not Active”; in [2] (raw264.7), “Not Active”; with HepG2 [8] it was 86 µM.
Turning to `O=C(/C=C/c1ccc(O)c(O)c1)OC[C@H]1O[C@@]2(C(=O)O)C[C@@H](OC(=O)/C=C/c3ccc(O)c(O)c3)[C@@H](OC(=O)/C=C/c3ccc(O)c(O)c3)[C@H]1O2` (relative stereo), the Activity entry in the data set with HepG2 [7] and in the data set with RAW264.7 was “Non-toxic” in each case. In addition, the IC50 entry is “Not Active” in data set [1] (sw1353), “Not Active” in data set [2] (raw264.7) and 59.5 µM with HepG2 [8].
`O=C(/C=C/c1ccc(O)c(O)c1)OC[C@H]1O[C@@]2(C(=O)O)C[C@@H](OC(=O)/C=C/c3ccc(O)c(O)c3)[C@@H](O)[C@@H]1O2` (relative stereo): the Activity entry in the data set with HepG2 [7] and with RAW264.7 was “Non-toxic” each time. The IC50 result in [1] (sw1353) is “Not Active”; in data set [2] (raw264.7) it was “Not Active”; in the data set on HepG2 [8], 79 µM.
On to `O=C(/C=C/c1ccc(O)c(O)c1)OC[C@H]1O[C@@]2(C(=O)O)C[C@@H](O)[C@@H](O)[C@@H]1O2` (relative stereo), for which the Activity result in the data set with HepG2 [7] and in the data set on RAW264.7 was “Non-toxic” in each case. Besides, the IC50 entry was “Not Active” in [1] (sw1353), “Not Active” in data set [2] (raw264.7) and greater than 100 µM in the data set on HepG2 [8].
With `O=c1c(O)c(-c2ccc(O)c(O)c2)oc2cc(O)cc(O)c12` [QUERCETIN], in the data set with HepG2 [8], the IC50 worked out at 11 µM.
